CaV13 ICDI inh = Primary screen for inhibitors of IQ motif and Ca2+-dependent inactivation inhibitor domain binding in CACNA1D, Förster resonance energy transfer in living cells, …; 340,000 compounds, 0.098% hits; inhibition, % at 12.3 µM; HEK cells, CFP/YFP FRET ICDI-IQ, plate reader, 10 min; percent FRET-ratio fall versus neutral wells; AID 743397;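 active = mean replicate inhibition of at least 30% and at least 1% of replicates passing that level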;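 note: 0% = median of the neutral control wells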
XiGFP reactiv = reactivates the inactive X chromosome in mouse fibroblasts; XiGFP mouse fibroblasts, % GFP-positive cells imaging, 3 d; cells co-treated with 5-aza-dC sensitizer; scaled so ellipticine positive control = 100%; activation, % at 7.58 µM; 360,000 compounds, 0.055% hits; AID 743238;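 active = mean normalized replicate activation at least 10% and every replicate at or above 10%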;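 note: 0% = median of on-plate neutral control wells and 100% = ellipticine 6 µM median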
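System: 68-5-11 XiGFP fibroblast line | Buffer or medium: DMEM containing 5-aza-dC | Compound: Single point | Times: Compounds 3 days, fix/stain 15 min at room temperature | Benchmarks: Positive control ellipticine, 6 µM final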
GAA850 FXN act = frataxin GAA850 promoter activation | activation, % at 6 µM | HEK293 lucGAA850 FXN promoter luciferase reporter, 24 h; percent of 10 µM SAHA response | 360,000 compounds, 0.56% hits | AID 540364;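 active = activation above the average of all compounds screened plus 3 SD, cutoff fixed separately per campaign, cut at about 7.5% in these data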;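 note: 0% = DMSO wells and 100% = 10 µM SAHA wells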
INS-1E GSIS act = primary screen for activators of insulin secretion dependent on glucose, INS-1E cells, GLuc reporter luminescence; AID 743287; activation, % at 16.6 µM; 370,000 compounds, 0.61% hits; INS-1E GLuc reporter insulin secretion, 2-3 h;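 active = lowest replicate activation of at least 40%, so every replicate reaches that level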;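 note: 0% = median of neutral control wells and 100% = median of IBMX positive control wells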
* hit, by the source's call; / = no result given; + = active, no number; ! = a repeat was not active. The list is not random: actives were taken first. Their share in the collection is about 1%.

SMILES	CaV13 ICDI inh	XiGFP reactiv	GAA850 FXN act	INS-1E GSIS act
COc1cc2ccc(C(C)=O)cc2cc1OC	-4	0	3	48*
COc1cccc2sc(N)nc12	/	/	4	-1
CCCN(C)C[C@H]1Oc2ncc(C#CCC(C)C)cc2C(=O)N([C@@H](C)CO)C[C@H]1C	/	-1	/	-1
NNC(=O)C1C(O)CCC2CN3CCc4c([nH]c5ccccc45)C3CC21 (configuration not stated)	-8	0	2	41*
COc1ccc(-c2ccncc2)cc1OC	-10	0	3	107*
O=C(CCN1CCOCC1)c1ccc2c(c1)OCCO2	-5	/	-2	48*
COCCCNc1ccc([N+](=O)[O-])cc1C(=O)Nc1cccc(C)n1	-7	0	-1	45*
COc1ccc(CCNC(=O)C(C)Sc2ccccc2)cc1OC (configuration not stated)	/	/	0	/
COc1ccccc1OCCn1ccnc1	-21	0	2	9
CCc1ccc(/C=C2\SC(=S)N(CCCC(=O)Nc3nccs3)C2=O)cc1	-3	0	-10	121*
C[C@@H]1CN([C@@H](C)CO)S(=O)(=O)c2ccc(C#CC3CCCC3)cc2O[C@@H]1CN(C)Cc1cncnc1	/	0	/	-21
CC1(C)CCCC(C)(C)N1CC(O)COCCOc1ccc(Br)cc1 (configuration not stated)	-5	0	1	51*
Cc1noc(C)c1NC(=O)N(C)C[C@@H]1OCc2ccccc2-c2ccccc2C(=O)N([C@H](C)CO)C[C@@H]1C	/	1	/	11
C[C@H]1CN([C@@H](C)CO)C(=O)c2cc(C#CCc3ccccc3)cnc2O[C@H]1CN(C)Cc1cccnc1	/	0	/	-19
CS(=O)(=O)N1CC2(C1)[C@@H](c1ccccc1)[C@@H](CO)N2C(=O)C1CCC1	/	0	/	8
COC(=O)C1=C(C)N(Cc2ccccc2C(F)(F)F)C(=NCc2ccc3c(c2)OCO3)NC1c1ccc(F)cc1 (configuration not stated)	-11	0	/	/
CC[C@@]12C(=O)N(c3cccc(F)c3)C(=O)N1[C@H](c1ccc(F)cc1)[C@@H]1C(=O)N(C3CCCCC3)C(=O)[C@@H]12	/	/	13*	/
C[C@@H]1CN([C@H](C)CO)C(=O)c2cccc(NS(=O)(=O)c3ccccc3)c2O[C@H]1CN(C)Cc1ccc(Oc2ccccc2)cc1	/	0	/	-15
CCc1cccc(C)c1NC(=S)NCc1ccc2c(c1)cc(C)n2C	57*	0	-1	/
NC1=NC[C@H](c2ccccc2)N1CCCCC1CCCCC1	-6	0	-1	285*
COc1ccc(-c2ccc3c(N)c(C(=O)c4ccc(OC)c(OC)c4)sc3n2)cc1	-28	/	1	172*
CCc1ccc(-n2cc(-c3ccc([N+](=O)[O-])cc3)[nH]c2=S)cc1	-4	0	5	-7
COCCOC(=O)C1=C(C)NC(=O)N(C(C)=O)C1c1ccc(Cl)cc1 (configuration not stated)	-5	/	0	56*
O=C1/C(=C/c2ccc(O)c(O)c2)Oc2cc(O)ccc21	/	/	4	4
CCc1nnc(NC(=O)c2ccc(-c3ccccc3F)o2)s1	136*	0	1	6
SMILES	CaV13 ICDI inh	XiGFP reactiv	GAA850 FXN act	INS-1E GSIS act
COc1ccc(C2=NN(C(=O)c3ccco3)C(c3cccs3)C2)cc1OC (configuration not stated)	-7	1	2	81*
O=C(C[C@@H]1C[C@@H]2c3cc(NC(=O)C4CCOCC4)ccc3O[C@@H]2[C@H](CO)O1)NCc1ccc(Oc2ccccc2)cc1	/	0	/	28
N#Cc1nc(COc2ccccc2Cl)oc1N1CCCCCC1	-6	0	2	24
CCCNC(=O)C[C@H]1CC[C@@H]2[C@H](COc3ccc(NC(=O)Nc4ccccc4)cc3C(=O)N2C)O1	/	0	/	-4
CCN1C=C(C(=O)OC)C(c2cccc(OC)c2OC)C(C(=O)OC)=C1	+	0	-2	12
CCCNc1c(NS(=O)(=O)c2cccc(C#N)c2)c(=O)oc2ccccc12	-7	0	0	56*
COc1cccc(CN2C[C@@H]3N[C@H](C2)C3c2ccc(-c3ccccc3OC)cc2)c1 (some centres not stated)	/	0	/	82*!
COC(=O)[C@H](C)NC(=O)NCc1ccc(F)cc1	-8	/	-1	6
Cc1cc(C)nc(NS(=O)(=O)c2ccc(N/C=C/C(=O)c3ccc(Cl)c(Cl)c3)cc2)n1	-5	1	4	63*
C[C@@H]1CN([C@H](C)CO)C(=O)Cc2cc(NC(=O)C3CC3)ccc2O[C@@H]1CN(C)Cc1ccc(C(=O)O)cc1	/	0	/	29
Cc1ccc(S(=O)(=O)c2ncccc2[N+](=O)[O-])cc1	-3	1	-6	65*
CCCCCN1C=CC(=C2C(=O)c3ccccc3C2=O)C=C1	-118	0	-12	29
Cc1onc(-c2ccccc2)c1C(=O)NCc1ccc(Cl)cc1	-4	0	1	5
COc1ccc(CCNC(=O)CCn2c(=O)c3cccn3c3cccnc32)cc1OC	-3	0	4	65*
COC(=O)[C@]12C[C@H](CC(=O)NCCc3ccccc3OC)C(=O)N(CCC3=CCCCC3)C1=C[C@H](C(C)(C)C)O[C@@H]2C	-5	0	/	41*
COc1ccc(CNC(=O)c2sc(=O)n(Cc3ccc(-c4ccccc4)cc3)c2C)cc1OC	-7	0	-4	0
CC1(Cc2ccccc2C#N)C(=O)Nc2cc(-c3ccccc3Cl)ccc21 (configuration not stated)	-11	0	4	-49
COc1ccc(CN(C)C(=O)COC(=O)c2ccc3c(c2)OCO3)cc1OC	-5	/	2	64*
Cc1ccc(S(=O)(=O)Nc2ccc3c(c2)C(=O)N([C@H](C)CO)C[C@H](C)[C@H](CN(C)C(=O)NC2CCCCC2)O3)cc1	/	0	/	-7
COc1cc(C=C2C(=O)C=CC2=O)ccc1O	-10	2	/	52*
CCOC(=O)C1=C(COC(=O)/C=C/c2cccc(OC)c2OC)NC(=O)NC1C (configuration not stated)	-6	0	3	57*
COc1ccccc1CSc1nc2c(c(=O)n(C)c(=O)n2C)n1C	-4	0	3	41*
CCN=C1S/C(=C\c2sccc2C)C(=O)N1CC	1	0	3	63*
CCOc1nc(NC(=O)NS(=O)(=O)c2cccc(Cl)c2)nc(-c2ccccc2)n1	-3	0	2	71*
Cc1ccnc(NC(=O)CNC(=O)c2ccco2)c1	-1	0	4	45*
COc1ccc(CN2C(=O)C(C)Nc3ncnc(N4CCN(c5ccccc5)CC4)c32)cc1 (configuration not stated)	63*!	0	-1	6
COc1ccc(C(=O)c2sc3nc(-c4ccccc4)ccc3c2N)cc1OC	-22	/	-1	/

Screening results: PubChem, several laboratories
